Entries after “also recorded” stand apart in the source; their conditions may differ. Where two headings read alike, the source gives them in different places.
Tests used:
Phase I dose escalation = assay type: in vivo, human
[1] = Pharmacokinetics of gefitinib in plasma; assay type: in vivo, human
[2] = test system: proapoptotic BIM protein (BIMEL); assay: Pharmacodynamics: western blotting of PBMC protein, BIMEL; assay type: in vivo, human
[3] = biweekly, plus erlotinib 150 mg daily or gefitinib 250 mg daily; cited from earlier work
[4] = test system: T790M‐positive EGFR‐mutated NSCLC cells; conditions: in vitro; cited from earlier work
[5] = test system: BIM deletion polymorphism‐positive EGFR‐mutated NSCLC cell lines (PC‐3); conditions: cited from earlier work
[6] = test system: acetylated histone H3 (Lys27); assay: Pharmacodynamics: western blotting of PBMC protein, acetylated histone H3; assay type: in vivo, human
[7] = Pharmacokinetics of vorinostat in serum; assay type: in vivo, human; conditions: for AUC(0-t): AUC last
Method in brief: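 Patients with EGFR-mutated (exon 19 deletion or L858R) NSCLC carrying the BIM deletion polymorphism received oral vorinostat once daily on days 1-7 (200, 300 or 400 mg) with oral gefitinib 250 mg once daily, in 14-day cycles. Vorinostat was quantified in serum. Tmax is given as a median, and t1/2 and Cmax as mean ± SD per dose level.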

[8] = 4 h after dose on day 2 of cycle 1, all levels
[9] = human, po, 200 mg, mean (SD), vorinostat Level 1 (200 mg) oral, n=3
[10] = human, po, 200 mg, median (range), vorinostat Level 1 (200 mg) oral, n=3

SMILES: COc1cc2ncnc(Nc3ccc(F)c(Cl)c3)c2cc1OCCCN1CCOCC1 [Gefitinib]
- Recommended phase II dose (RP2D) of gefitinib (Phase I dose escalation; daily, with vorinostat 400 mg/day biweekly): 250 mg
- Median T max of gefitinib ([1]; gefitinib 250 mg, vorinostat 200 mg group): 4 h

SMILES: O=C(CCCCCCC(=O)Nc1ccccc1)NO [Vorinostat, suberoylanilide hydroxamic acid]
- Patients with increased proapoptotic BIM protein (BIMEL) expression [2, 8]: 5/11
- Patients with increased proapoptotic BIM protein (BIMEL) expression ([2]; 4 h after dose on day 2 of cycle 1, all levels, listed as vorinostat): five of 11
- Patients with increased proapoptotic BIM protein (BIMEL) expression ([2]; all levels): 45.5%
- Patients with increased proapoptotic BIM protein (BIMEL) expression ([2]; level 1 (200 mg)): 1/3
- Patients with increased proapoptotic BIM protein (BIMEL) expression ([2]; level 2 (300 mg)): 3/3
- Patients with increased proapoptotic BIM protein (BIMEL) expression ([2]; level 3 (400 mg)): 1/5
- Recommended dose of vorinostat [3]: 400 mg/day
- Sensitization of cells to gefitinib [4]: did not sensitize T790M‐positive EGFR‐mutated NSCLC cells to gefitinib
- Resensitization of cells to EGFR-TKI by addition of vorinostat [5]: could resensitize these cells to EGFR‐TKI
- Recommended phase II dose (RP2D) of vorinostat (Phase I dose escalation; biweekly, combined with gefitinib 250 mg daily): 400 mg/day
- Recommended phase II dose (RP2D) of vorinostat (Phase I dose escalation; combined with gefitinib): 400 mg
- Patients with increased acetylated histone H3 protein expression [6, 8]: 10/11
- Patients with increased acetylated histone H3 protein expression ([6]; all levels): 91%
- Patients with increased acetylated histone H3 protein expression ([6]; level 1 (200 mg)): 3/3
- Patients with increased acetylated histone H3 protein expression ([6]; level 2 (300 mg)): 3/3
- Patients with increased acetylated histone H3 protein expression ([6]; level 3 (400 mg)): 4/5
- half-life ([7]; human, po, 200 mg): 3.6 h
- AUC(0-inf) [7, 9]: 2.43 µM·h
- AUC(0-inf) [7, 10]: 2.83 µM·h
- AUC(0-t) [7, 9]: 2.34 µM·h
- AUC(0-t) [7, 10]: 2.72 µM·h
- Cmax ([7]; human, po, 200 mg, C max, mean (SD), vorinostat Level 1 (200 mg) oral, n=3): 602 nM
- Tmax ([7]; human, po, 300 mg): 3.3 h
- Tmax ([7]; human, po, 400 mg): 3.5 h
- half-life ([7]; human, po, 400 mg): 2.1 h
- Cmax ([7]; read-out: C max, median (range), vorinostat Level 1 (200 mg) oral, n=3): 615 nM
- Cmax ([7]; read-out: C max, median (range), vorinostat Level 3 (400 mg) oral, n=6): 944 nM
- T max, median (range) ([7]; vorinostat Level 1 (200 mg) oral, n=3): 2.0 (1.1‐4.0) h
- T max, median (range) ([7]; vorinostat Level 3 (400 mg) oral, n=6): 4.0 (0.9‐4.1) h
- Effect of vorinostat on the pharmacokinetics of gefitinib ([1]; vorinostat 200, 300, 400 mg groups compared): unlikely to affect the pharmacokinetics of gefitinib; also recorded: did not affect the dynamics of gefitinib

SMILES: C=CC(=O)Nc1cc(Nc2nccc(-c3cn(C)c4ccccc34)n2)c(OC)cc1N(C)CCN(C)C [osimertinib]
- Sensitivity to osimertinib-induced apoptosis [5]: resistant to osimertinib‐induced apoptosis

— article PMC7004511 (Cancer Science, 2020)
